Source: PubChem BioAssay
SR-BI uptake up = activators of SR-BI mediated DiI-HDL uptake, primary screen, ldlA[mSR-BI] CHO cells, DiI fluorescence; 3 h; 100 = double the neutral-control signal; activation, % at 12.5 µM; 0.096% of 320,000 active; AID 504775, 2011;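 active = mean replicate activation of at least 60% and every replicate at or above 60%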;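 note: 0% = median plate neutral-control signal and 100% = twice that signal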
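Material – SR-BI-overexpressing, LDLR-lacking CHO cells · Medium – BSA-supplemented, HEPES-buffered Ham's F12, pH 7.4 · Doses – single concentration · Times – compound with DiI-HDL co-incubation, 3 h at 37 °C · Measured by – bottom-read fluorescence, 550/595 nm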
GRK2 inh = compounds blocking aptamer binding on GRK2 – biochemical, human GRK2, bead flow cytometry, HTS, primary screen | FAM-aptamer displacement from GRK2 | 0.59% of 330,000 active | inhibition of aptamer binding, % at 10 µM | Beta-adrenergic receptor kinase 1 (Homo sapiens), P25098;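 active = inhibition of aptamer binding above 40%, roughly 3 SD of noise, on plates passing a quality check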;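 note: median bead fluorescence of bound FAM aptamer so fluorescent compounds give negative values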
Rin1 Abl inh = inhibitors of Rin1-Abl protein binding, primary screen, biochemical, TR-FRET; Tyrosine-protein kinase ABL1 (Homo sapiens) + Ras and Rab interactor 1 (Homo sapiens), …; inhibition, % at 7.35 µM; AID 588664, 2011; 0.4% of 360,000 active; in the data active = inhibition above about 5%, passing the limit was not always enough
SR-BI HDL uptake = inhibitors of SR-BI mediated HDL lipid uptake, primary screen, ldlA[mSR-BI] cells, fluorescence, single point; Scavenger receptor class B member 1 (Mus musculus), Q61009; ldlA[mSR-BI] CHO cells, DiI-HDL uptake fluorescence, 3 h; inhibition, % at 12.5 µM; 0.96% of 320,000 active; AID 488896, 2010;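 active = mean replicate inhibition of at least 70% and a set share of replicates each scoring 70 or more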;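 note: 0% = median of neutral control wells and 100% = median of positive control wells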
Target sequence (Q61009 whole entry, looked up): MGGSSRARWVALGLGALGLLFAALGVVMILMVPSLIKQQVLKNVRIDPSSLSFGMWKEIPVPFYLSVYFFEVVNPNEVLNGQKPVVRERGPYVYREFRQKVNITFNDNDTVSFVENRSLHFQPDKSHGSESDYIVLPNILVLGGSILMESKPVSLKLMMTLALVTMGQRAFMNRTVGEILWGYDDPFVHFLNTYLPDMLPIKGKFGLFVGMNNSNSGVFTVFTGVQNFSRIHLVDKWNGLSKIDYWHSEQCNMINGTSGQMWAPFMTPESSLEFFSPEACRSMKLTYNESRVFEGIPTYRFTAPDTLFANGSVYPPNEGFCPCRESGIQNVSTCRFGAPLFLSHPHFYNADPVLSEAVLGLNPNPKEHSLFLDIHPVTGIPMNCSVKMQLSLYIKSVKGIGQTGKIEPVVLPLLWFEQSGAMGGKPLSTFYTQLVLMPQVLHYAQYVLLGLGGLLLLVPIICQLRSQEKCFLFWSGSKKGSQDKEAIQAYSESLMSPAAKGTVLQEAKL
Numbers without * were called inactive. Shown are actives, neighbours in structure and some others; about 1.9% of the full set was active somewhere.

How did O=C(O)C1Nc2c(O)cccc2C2C=CCC12 (centres undefined) do in these assays?
SR-BI uptake up: -14.2; GRK2 inh: 3.0; Rin1 Abl inh: 20.5*; SR-BI HDL uptake: 14.2

How did COc1ccc(C(C)=O)cc1COc1ccc(F)cc1 do in these assays?
SR-BI uptake up: -17.4; GRK2 inh: 1.0; Rin1 Abl inh: 0.0; SR-BI HDL uptake: 17.4

Results for CN(C)Cc1cc(C(C)(C)C)cc(C(C)(C)C)c1O ?
SR-BI uptake up: 13.8; GRK2 inh: 1.0; Rin1 Abl inh: -1.6; SR-BI HDL uptake: -13.8

Results for O=C(NN1CCOCC1)c1cc(-c2ccncc2)nc2ccccc12 ?
SR-BI uptake up: 15.3; GRK2 inh: 2.0; Rin1 Abl inh: 1.0; SR-BI HDL uptake: -15.3

How did CCn1c(SCC(=O)N2CCOCC2)nnc1-c1ccco1 do in these assays?
SR-BI uptake up: 10.4; GRK2 inh: 7.0; Rin1 Abl inh: 1.7; SR-BI HDL uptake: -10.4

Results for CC(C)C[C@H]1CNC(=S)N1C[C@H]1CCCN1C[C@H](Cc1ccccc1)N1C[C@H](Cc2ccc(O)cc2)N(CCc2ccccc2)C1=S ?
Rin1 Abl inh: 0.7

How did CCc1ccc([C@@H]2CC(=O)[C@@H]3CN(S(=O)(=O)c4ccccc4)[C@H](c4ccc(OC)cc4)C[C@@H]3N2S(=O)(=O)c2ccc(C)cc2)cc1 do in these assays?
Rin1 Abl inh: 0.4

Results for O=C1NC(=S)S/C1=C\c1cc2ccccc2nc1N1CCCCC1 ?
SR-BI uptake up: 48.5; Rin1 Abl inh: 1.6; SR-BI HDL uptake: -48.5

How did N#Cc1ccc(NC(=O)Nc2ccc(Oc3ccc(NC(=O)Nc4ccc(C#N)cc4)cc3)cc2)cc1 do in these assays?
SR-BI uptake up: -86.5; GRK2 inh: 0.0; Rin1 Abl inh: 0.0; SR-BI HDL uptake: 86.5*

What do the screens show for `CC1CCN(C(=O)CCc2ccc(Oc3cc([N+](=O)[O-])cc([N+](=O)[O-])c3)cc2)CC1`?
SR-BI uptake up: 4.1; GRK2 inh: 2.0; Rin1 Abl inh: 1.1; SR-BI HDL uptake: -4.1

Results for Cc1cccc(/C=C/c2onc(C)c2S(=O)(=O)N2CCC(C(=O)NC(C)C)CC2)c1 ?
SR-BI uptake up: -31.5; GRK2 inh: 1.0; Rin1 Abl inh: 1.5; SR-BI HDL uptake: 31.5

What do the screens show for `COc1ccc(C(=O)Nc2ccc(N3CCOCC3)cc2)cc1S(=O)(=O)NC1CCCC1`?
SR-BI uptake up: -76.3; GRK2 inh: 1.0; Rin1 Abl inh: -1.6; SR-BI HDL uptake: 76.3*

Results for COc1ccc(-c2noc(CCC(=O)NC3CCCCCC3)n2)cc1OC ?
Rin1 Abl inh: 1.5

What do the screens show for `COc1ccc(-c2ccc(-c3nc4c(c(=O)[nH]c(=O)n4Cc4ccccc4)n3C)o2)c([N+](=O)[O-])c1`?
SR-BI uptake up: -71.8; GRK2 inh: 0.0; Rin1 Abl inh: -3.7; SR-BI HDL uptake: 71.8*

What do the screens show for `COCCN(C(=O)Nc1ccc(OC)cc1OC)C1CCN(C(C)=O)CC1`?
GRK2 inh: 0.0; Rin1 Abl inh: 2.5; SR-BI HDL uptake: 79.6*

What do the screens show for `Cc1ccc(/C=C/C(=O)Nc2ccc([N+](=O)[O-])cc2)o1`?
SR-BI uptake up: -74.7; GRK2 inh: 1.0; Rin1 Abl inh: 0.8; SR-BI HDL uptake: 74.7*

What do the screens show for `O=c1c(Br)ccc(Br)cc1Br`?
SR-BI uptake up: -34.9; Rin1 Abl inh: 3.8; SR-BI HDL uptake: 34.9

Results for Cc1cccc(/C=C/c2onc(C)c2S(=O)(=O)N2CCC(C(=O)NC(C)(C)C)CC2)c1 ?
SR-BI uptake up: -76.5; GRK2 inh: 2.0; Rin1 Abl inh: -0.4; SR-BI HDL uptake: 76.5*

Results for Cc1cc(C(=O)COC(=O)c2ccc(O)cc2)c(C)n1CCc1ccc(F)cc1 ?
SR-BI uptake up: -73.7; GRK2 inh: 0.0; Rin1 Abl inh: 6.4; SR-BI HDL uptake: 73.7*

How did Cc1c(NC(=O)Nc2ccc([N+](=O)[O-])cc2)c(=O)n(-c2ccccc2)n1C do in these assays?
SR-BI uptake up: -2.5; GRK2 inh: 0.0; Rin1 Abl inh: -3.3; SR-BI HDL uptake: 2.5

How did O=C(Nc1ccc(F)cc1F)Nc1csc2ccccc12 do in these assays?
Rin1 Abl inh: 0.6

Results for CCN(C(=O)COC(=O)c1cc2ccccc2cc1OC)c1c(N)n(Cc2ccccc2)c(=O)[nH]c1=O ?
SR-BI uptake up: -60.3; Rin1 Abl inh: 3.0; SR-BI HDL uptake: 60.3

Results for COc1ccccc1NC(=O)NC1(C(=O)N2CCOCC2)CCCCC1 ?
GRK2 inh: 0.0; Rin1 Abl inh: -0.1

How did Cc1ccnc(NC(=O)c2cccc(OC(F)F)c2)n1 do in these assays?
GRK2 inh: 2.0; Rin1 Abl inh: 2.6

Results for CCOc1ccc(C(=O)NCC(=O)OCc2cc(C(C)=O)ccc2OC)cc1 ?
SR-BI uptake up: -70.8; GRK2 inh: 0.0; Rin1 Abl inh: -5.1; SR-BI HDL uptake: 70.8*

Results for CCOC(=O)C1=C(C)NC(SCC(=O)Nc2nc(C)cs2)=C(C#N)C1c1cccs1 (centres undefined) ?
GRK2 inh: 51.0*

Results for O=[N+]([O-])c1ccc(-c2c(-c3ccccc3)ncc3cc(F)ccc23)cc1 ?
SR-BI uptake up: -86.5; GRK2 inh: 2.0; Rin1 Abl inh: -0.2; SR-BI HDL uptake: 86.5*

What do the screens show for `COc1ccc(F)cc1S(=O)(=O)n1nc(C)cc1C`?
SR-BI uptake up: -8.3; GRK2 inh: 0.0; Rin1 Abl inh: 3.3; SR-BI HDL uptake: 8.3

How did O=C1c2ccc(-c3ccc(Cl)c(C(F)(F)F)c3)cc2S(=O)(=O)c2cccc(C(=O)N3CCN(c4ccc(Cl)cn4)CC3)c21 do in these assays?
SR-BI uptake up: -91.0; GRK2 inh: 0.0; Rin1 Abl inh: 0.1; SR-BI HDL uptake: 91.0*

How did Cc1nn(Cc2ccccc2Cl)c(C)c1NC(=O)c1cc(-c2ccc(F)cc2)on1 do in these assays?
SR-BI uptake up: -80.4; GRK2 inh: 3.0; Rin1 Abl inh: 1.6; SR-BI HDL uptake: 80.4*

Results for COc1ccc(OC)c(NC(=O)C2COc3ccccc3O2)c1 (centres undefined) ?
SR-BI uptake up: -18.2; GRK2 inh: 2.0; Rin1 Abl inh: -1.0; SR-BI HDL uptake: 18.2

Results for N#C/C(=C\c1ccc(-c2ccc(F)cc2)o1)C(=O)Nc1nc(-c2cccs2)cs1 ?
SR-BI uptake up: -57.4; GRK2 inh: 0.0; Rin1 Abl inh: -0.9; SR-BI HDL uptake: 57.5

What do the screens show for `Cc1cc(Br)c(OCc2ccc(C(=O)N/N=C/c3ccc[nH]3)cc2)c(Br)c1`?
SR-BI uptake up: -91.4; GRK2 inh: 0.0; Rin1 Abl inh: 1.7; SR-BI HDL uptake: 91.4*

How did CC(C)=C(NC(=O)c1ccccc1Cl)C(=O)NCCc1nc2ccccc2[nH]1 do in these assays?
Rin1 Abl inh: -0.9

Results for O=[N+]([O-])c1cc(-c2nnc(Nc3ccccc3)c3ccccc23)ccc1N1CCOCC1 ?
SR-BI uptake up: -74.3; GRK2 inh: 0.0; Rin1 Abl inh: -1.4; SR-BI HDL uptake: 74.3*
